Assay results of several laboratories.
Lines come from different studies, so protocols differ.
Effect on: cell growth or viability

`O=C(Nc1cccc(-c2cccc(-c3nc4ccccc4[nH]3)c2)c1)NC1CC1c1ccccc1` (stereo not drawn) gave an IC50 of > 10 µM (HEK293).
With `Cc1cc(C)c(CNC(=O)c2cc(Cl)c3c(c2C)O[C@@](C)([C@H]2CC[C@H](N(C)C)CC2)O3)c(=O)[nH]1` the GI50 was 0.013 µM (KARPAS-422; 8 days).
`FC1CCN(C2(CNCc3ccc(-c4ccccc4)o3)COC2)C1` (stereo not drawn) has a viability of 96.4% (T98G; 30 µM, 48 h).
`CCOC(=O)c1cn(CC)c2cc(N3CCCCCC3)c(F)cc2c1=O` has an IC50 of > 10 µM (HEK293).
`CCCc1n(Cc2ccc3ccccc3n2)cc[n+]1Cc1ccc2ccccc2c1` gave a TGI of 15 µM (NCI-H322M; SRB).
For `CN1CCCC(CN2CCN(Cc3ccc(-c4cccc(-c5nc6ccccc6[nH]5)c4)cc3)CC2)C1` (stereo not drawn), the IC50 was > 10 µM (HEK293).
`c1ccc(-c2ccc(CNCC3(N4CCCC4)COC3)s2)cc1` gave a viability of 52.6% (GBM6; 30 µM, 48 h).
The IC50 of `Cc1[nH]c(C)c(-c2ccc(OCc3cccc(C(F)(F)F)c3)nc2)c(=O)c1Br` is reported as > 10 µM (HEK293).
`Clc1ccccc1-c1ccc(CNCC2(N3CCCC3)COC2)o1` has a viability of 94.9% (T98G; 30 µM, 48 h).
The IC50 of `COc1ccc(Oc2ccc(-c3c(C)[nH]c(C)c(Cl)c3=O)cc2)cc1` is reported as > 10 µM (HEK293).
For `Cc1n(Cc2ccc3ccccc3n2)cc[n+]1Cc1ccc2ccccc2c1`, the TGI was 14.7 µM (NCI-H322M; SRB).
`c1cc2cc(CNCC3(N4CCCC4)COC3)ccc2[nH]1` gave a viability of 101% (GBM6; 30 µM, 48 h).
The GI50 of `COc1ccc(-c2ccc(-c3ccc(C(=N)N)nc3)s2)cc1Cl` is reported as 1.74 µM (SF-539; SRB).
`Fc1ccc2[nH]cc(CNCC3(N4CCC(F)C4)COC3)c2c1` (stereo not drawn) has a viability of 75.2% (T98G; 30 µM, 48 h).
The GI50 of `COc1cc(-c2ccc(-c3ccc(C(=N)N)nc3)s2)cc(OC)c1OC` is reported as 1.62 µM (SK-MEL-28; SRB).
`Cc1[nH]c(C)c(-c2ccc(OCc3ccc(OC(F)(F)F)cc3)nc2)c(=O)c1Cl` gave an IC50 of > 10 µM (HEK293).
For `COc1ccc(-c2ccc(-c3ccc(C(=N)N)nc3)s2)cc1`, the GI50 was 1.75 µM (SK-MEL-28; SRB).
For `FC1CCN(C2(CNCc3ccc(-c4ccccc4Cl)o3)COC2)C1` (stereo not drawn), the viability was 53.1% (T98G; 30 µM, 48 h).
For `Cc1cc(=O)c(-c2ccc(Oc3ccc(C(F)(F)F)cc3)cc2)c(C)n1O`, the IC50 was > 10 µM (HEK293).
With `COc1cccc(Oc2ccccc2NC(=O)CNC(=O)c2cccc3ccccc23)c1` the GI50 was 0.224 µM (SF-539; SRB; 48 h).
For `Cn1cc(-c2cc(N3CCCCS3(=O)=O)ccc2Oc2ccc(F)cc2F)c2c(F)c[nH]c2c1=O`, the GI50 was 0.015 µM (Rec1; CCK-8; 72 h).
`C=CC(=O)N1CCC[C@@H](n2nc(-c3ccc(Oc4ccccc4)cc3)c3c(N)ncnc32)C1` has a GI50 of 21.6 µM (KARPAS-422; ATP luminescence; 72 h).
For `COc1c(OCCCN2CCOCC2)ccc2c1N=C(NC(=O)c1sc(C)nc1C)N1CCN=C21`, the EC50 was 0.086 µM (KPL4).
For `c1cc2c(cc1CNCC1(N3CCCC3)COC1)OCCO2`, the viability was 97.2% (T98G; 30 µM, 48 h).
The IC50 of `Cc1[nH]c(C)c(-c2ccc(OCc3ccccc3C(F)(F)F)nc2)c(=O)c1Br` is reported as > 10 µM (HEK293).
`CCCc1n(Cc2ccc3ccccc3n2)cc[n+]1Cc1ccc2ccccc2n1` gave a TGI of 41.9 µM (NCI-H322M; SRB).
`Fc1ccc2c(CNCC3(N4CCC(F)C4)COC3)c[nH]c2c1` (stereo not drawn) gave a viability of 85.6% (GBM6; 30 µM, 48 h).
